Compound activity (PubChem)
TAAR1 ag = agonists of human TAAR1. Q96RJ0. CHO RD-HGA16 TAAR1, Fluo-8 calcium fluorescence; vehicle wells 0%, saturating PEA agonist 100%. activation, % at 3 µM. 360,000 tested, 0.99% active;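 active = activation above the mean activation of all test compounds in the run plus 3 SD, cut at about 38% in these data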
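Benchmarks: low control DMSO, high control PEA (EC100); System: CHO RD-HGA16 cells carrying human TAAR1 plus Gα16; Detection: Fluo-8 fluorescence, 5 s baseline then 140 s kinetic read; Schedule: 17-24 h plating, Fluo-8 75 min 37 °C, 30 min RT; Read-out basis: % activation from peak over basal fluorescence ratio, DMSO-to-PEA scaled.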
GPR7 antagonist = human neuropeptides B/W receptor 1 antagonism; 290,000 tested, 1.1% active; P48145; GPR7-expressing cells, fluorescence antagonist assay; inhibition, % at 4.4 µM; in the data active = inhibition above about 16%, passing the limit was not always enough;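 also: cells stimulated with the agonist NPW; 0% = agonist with vehicle and 100% = vehicle without agonist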
OX1R antag-1 = OX1R (human) antagonism | inhibition, % at 6.6 µM | OX1R-expressing cells, FRET antagonist read-out | 330,000 tested, 1.8% active | AID 485270 | O43613; in the data active = inhibition mostly above about 38%, no sharp cut-off; inactive = mostly below about 40%;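 also: 0% = agonist challenge alone and 100% = reference antagonist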
Target sequence (O43613 whole entry, looked up): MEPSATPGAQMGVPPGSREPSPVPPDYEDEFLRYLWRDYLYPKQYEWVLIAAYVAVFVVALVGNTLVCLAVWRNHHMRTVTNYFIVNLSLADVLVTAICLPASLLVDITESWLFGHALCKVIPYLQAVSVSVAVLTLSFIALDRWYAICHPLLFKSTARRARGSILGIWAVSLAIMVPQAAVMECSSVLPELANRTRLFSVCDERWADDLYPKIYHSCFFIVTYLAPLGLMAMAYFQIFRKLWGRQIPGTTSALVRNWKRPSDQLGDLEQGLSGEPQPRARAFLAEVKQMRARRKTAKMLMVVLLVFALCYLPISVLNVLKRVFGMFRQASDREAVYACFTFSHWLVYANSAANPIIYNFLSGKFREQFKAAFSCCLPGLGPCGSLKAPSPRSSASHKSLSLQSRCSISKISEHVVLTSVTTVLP
CHO parental Ca = signal in parental CHO cells, OX1R antagonist counter-screen | parental CHO-K1, ATP-induced calcium, Fluo-8 fluorescence | 330,000 tested, 0.63% active | AID 463079 | inhibition, % at 5.6 µM;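 active = inhibition above that plate's mean sample inhibition plus 3 SD, cut at about 26% in these data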;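 also: 0% = ATP-challenged DMSO wells and 100% = DMSO wells without ATP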
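Material – parental CHO cells · Reagent – ATP stimulus · Compound – single nominal dose of 5.6 µM per compound · Detection – Fluo-8 fluorescence · Read-out basis – percent inhibition of calcium signal · Controls – ATP-challenged DMSO wells low, unchallenged DMSO wells high · Repeats – no replicates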
TAAR1 antag = human TAAR1 antagonism | Q96RJ0 | CHO RD-HGA16 TAAR1, Fluo-8 calcium fluorescence, antagonist | inhibition, % at 3 µM | 360,000 tested, 1.5% active | AID 624466;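 active = inhibition above a per-plate cutoff, the mean inhibition of test compounds on that plate plus 3 SD, cut at about 49% in these data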;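 also: 0% = DMSO plus EC80 beta-PEA response and 100% = DMSO alone without agonist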
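System: CHO RD-HGA16 cells bearing hTAAR1. Reagent: EC80 β-phenethylamine stimulus. Schedule: seeding 17-24 h prior, 75-min 37 °C, 30-min RT dye loading. Signal: Fluo-8 intracellular calcium dye fluorescence, real-time kinetic reads. Read-out: % inhibition from peak post-agonist over basal fluorescence ratio. Benchmarks: vehicle wells and EC80 agonist wells. Replicates: n of 1.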
OX1R antag-2 = blocks the human orexin 1 receptor. CHO/OX1R cells, Fluo-8 calcium fluorescence, orexin A. inhibition, % at 5 µM. 330,000 tested, 0.43% active. AID 434989;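 active = inhibition above its plate's threshold, mean inhibition of all tested compounds on the plate plus 3 SD, cut at about 37% in these data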;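 also: 0% = orexin A challenge wells and 100% = SB-334867-A antagonist wells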
An asterisk follows results filed as active; · = no result shown. Shown are actives, neighbours in structure and some others; about 4.6% of the full set was active somewhere.

SMILES	TAAR1 ag	GPR7 antagonist	OX1R antag-1	CHO parental Ca	TAAR1 antag	OX1R antag-2
CCCOc1ccc(NC(=O)c2c(-c3ccccc3)noc2C)cc1	-3	-11	1	-17	2	-19
O=C(NC1=C(NC2CCS(=O)(=O)C2)C(=O)c2ccccc2C1=O)c1ccccc1 (centres undefined)	-1	-15	73*	-28	-9	-11
CC(=O)Nc1ccc(-n2nnnc2SCC(=O)NCc2cccs2)cc1	8	11	45	2	11	-8
Cc1cc(F)ccc1S(=O)(=O)Nc1ccccc1C(=O)Nc1ccccc1-c1nc2ccccc2[nH]1	·	-3	20	30*	·	9
COc1ccc(-c2csc(NC(C)=O)n2)cc1OC	3	2	12	7	0	-15
CC(NC(=O)NC12CC3CC(CC(C3)C1)C2)C1CCCO1 (centres undefined)	2	-5	14	-7	-1	-16
O=C(CN1C2CCCC1CC(NC(=O)c1ccccc1)C2)Nc1ccccc1C(F)(F)F (centres undefined)	-2	-5	68*	-12	-10	-10
CCOc1ccccc1N(CC(=O)NCCc1ccc(OC)c(OC)c1)S(=O)(=O)c1ccccc1	6	-8	76*	-16	-29	6
Cc1cc2c(c(C)c1Cl)C(c1ccc3c(c1)OCO3)CC(=O)O2 (centres undefined)	6	·	14	9	38	6
O=C(c1ccco1)N1CCN(C(=O)N2CCCC2)CC1	1	11	3	9	-22	4
Cc1ccc(NC(=O)CCn2cnc3ccccc3c2=O)cc1Cl	40*	0	16	-7	23	-27
O=c1oc(-c2ccc([N+](=O)[O-])cc2)nc2ccc(O)cc12	4	-2	75*	7	17	-11
CCCCC[C@H](O)/C=C/[C@H]1CCC(=O)[C@@H]1CCCCCCC(=O)N1CCCCC1CO (some centres undefined)	23	25	-10	-1	71*	-2
COc1cc2c(cc1OC)CN(C(=O)CCNS(=O)(=O)c1ccccc1F)CC2	0	-14	9	-14	-17	-23
COc1ccc(OC)c(NC(=O)c2cc(-c3cc(Cl)ccc3O)n[nH]2)c1	15	0	101*	35*	32	97*
COc1ccc(CCN(Cc2ccccn2)C(=S)Nc2ccccc2F)cc1OC	1	2	32	-5	-15	-20
CN(c1cccnc1)c1ccc(NC(=O)Cc2c[nH]c3ccccc23)cc1-c1ccc(C(C)(C)C)cc1	1	·	·	·	-3	·
Cc1ccccc1CC1(CO)CCCN(C(=O)c2ccc(F)cc2)C1 (centres undefined)	12	0	18	-8	-7	-24
O=C(CSCC(=O)N1CCN(c2ccccc2)CC1)Nc1nc(-c2ccc(Cl)s2)cs1	3	-10	30	15	18	-5
COc1ccc(/C=C/C(=O)c2cc(F)ccc2OC(=O)c2ccccc2OC)cc1OC	10	17*	·	·	7	·
O=C(NCC1COc2ccccc2O1)C1CCCN(S(=O)(=O)c2cccc3cccnc23)C1 (centres undefined)	13	-7	56*	-15	-5	-24
COc1ccc(CC(=O)Nc2cccc(-c3nnc(-c4cccc(C)c4)o3)c2)cc1OC	22	-8	110*	94*	78*	89*
CCn1c(O)c(N=NC(=O)CNC(=O)/C=C/c2ccco2)c2ccccc21	7	-1	36*	-9	-9	-7
C[C@H](O)C#Cc1ccc2c(c1)O[C@@H](CN(C)Cc1ccc(-c3ccccc3)cc1)[C@H](C)CN([C@@H](C)CO)S2(=O)=O	6	·	·	·	51*	·
CN(C)CCCN(C(=O)CCc1ccccc1)c1nc2c(F)cccc2s1	14	21*	11	-20	-9	-28
SMILES	TAAR1 ag	GPR7 antagonist	OX1R antag-1	CHO parental Ca	TAAR1 antag	OX1R antag-2
O=C1c2cc([N+](=O)[O-])ccc2-c2ncccc21	0	-10	67*	3	-11	-15
O=[N+]([O-])c1cc(Br)c(OCc2nnc(-c3ccccc3)o2)c(Br)c1	4	-4	7	-13	12	-22
Cc1cc(C)c(S(=O)(=O)N2CCN(C(=O)c3cc(=O)[nH]c4ccccc34)CC2)c(C)c1	43*	·	2	-18	52*	-19
C/C=C(\C)C(=O)OC1CC(C)(C)C[C@H]2C3=CC[C@@H]4[C@@]5(C)CCC(O[C@@H]6O[C@@H](C(=O)O)[C@@H](O)C(O[C@@H]7OC[C@H](O)[C@@H](O)[C@@H]7O[C@@H]7OC(CO)C(O)[C@@H](O)[C@@H]7O)C6O[C@@H]6OC(CO)C(O)C(O)C6O)[C@@](C)(CO)[C@@H]5CC[C@]4(C)[C@]3(C)CC(O)[C@@]12CO (some centres undefined)	10	·	9	41*	18	45
COC(=O)[C@@]12C[C@@H](CC(=O)N3CCCC3)C(=O)N(CCc3ccc(OC)c(OC)c3)C1=CCC(C)(C)C2	4	·	·	·	-21	·
Cc1nc2ccccc2n1Cc1ccc(Cl)cc1	2	16	43	31*	-2	4
COc1ccc(NC(=O)CCNC(=O)c2ccc([N+](=O)[O-])cc2)cc1S(=O)(=O)N1CCCCC1	0	·	·	·	-34	·
Nc1[nH]c(C(=O)c2ccccc2)c(-c2ccc(Cl)cc2)c1C(=O)NCc1ccccc1	6	·	·	·	3	·
COc1cccc(/C=N/NC(=O)c2ccc3nc[nH]c3c2)c1O	-1	-1	21	-5	-10	4
O=C1N=C(O)CN1/N=C/c1ccc(-c2ccc([N+](=O)[O-])cc2)o1	-2	·	59*	-20	-14	-13
CCc1ccc(C(=O)/C=C/c2cnn(C)c2C)s1	5	0	24	-16	8	-7
CC(=O)c1c2c3c(cccc3n(C)c1=O)C(=O)c1ccccc1-2	·	-7	25	-8	·	-26
O=C(NCC1CC1)c1cc2c(c(-c3cccc(-c4ccccc4F)c3)n1)[C@@H](CCO)N(C(=O)CC1CC1)C2	4	·	·	·	3	·
O=C(CSc1nc2ccc(Cl)cc2[nH]1)NC1CCCc2ccccc21 (centres undefined)	4	6	73*	-1	47	-10
CC1(C)N=C(N)N=C(N)N1c1ccc(OCC(=O)N2CCOCC2)c(Cl)c1	3	·	·	·	-17	·
O=C(C1=C[C@H](c2csc3ccccc23)C[C@H](OCCCCO)O1)N1CCN(Cc2ccc3c(c2)OCO3)CC1	24	1	12	-13	60*	-23
Cc1ccc(S(=O)(=O)N2c3ccccc3-c3c(ssc3=S)C2(C)C)cc1	0	-17	88*	-30	-25	42*
CCCSc1nnc(NC(=O)Nc2ccccc2)s1	40*	-5	23	-15	8	-10
CC1CC(C)CN(C(=O)CSc2nc(Cc3cccs3)nc3ccccc23)C1 (centres undefined)	5	-28	22	-23	50*	-5
COc1cc(NC(=S)NCCC(c2ccccc2)c2ccccc2)c(OC)cc1Cl	1	-10	58*	-13	10	3
Cc1cccn2c(CNCCc3ccco3)c(C(=O)N3CCOCC3)nc12	43*	-3	·	·	18	·
O=S(=O)(NCc1csc(-c2cccnc2)n1)c1ccc(Cl)s1	1	13	41*	-13	-6	5
CC(=O)OC[C@@H]1CN(Cc2ccccc2)C[C@H](n2cnc3c(NC4CC4)ncnc32)O1	3	·	·	·	-7	·
